# Reference: ChEMBL document CHEMBL1212809, “Rapid behavior-based identification of neuroactive small molecules in the zebrafish” (Nat Chem Biol, 2010)
# The source made the active and inactive calls. The calls are words filed in the database; no cut-off is given here.
# Legend:
# Danio rerio [1] = species on record: Danio rerio; experiment: Modulation of neurological behavior in zebrafish assessed as prolongation of high intensity light-induced motor response at 10 to 100 uM by photomotor response assay; format: functional, organism-based
# Procedure, shortened: (§1)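 Zebrafish embryos were raised in E3 medium buffered with 10 mM HEPES, in the dark at 28 °C. At 28 hpf, 8–10 per well went into 96-well plates, held dark at 25 °C for chemical treatment. For each well, 1000 video frames were recorded at 33 fps, with light stimuli. A motion index was computed from frame-to-frame pixel-intensity differences. Q1 and Q3 of this index over seven time periods gave fourteen pseudo z-scores versus control wells.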
# [2] = Ratio of pargyline IC50 to compound IC50 for MAO
# [3] = Inhibition of MAO at 10 uM by plate-reader assay
# [4] = Inhibition of MAO by plate-reader assay
# Danio rerio [5] = species on record: Danio rerio; experiment: Modulation of neurological behavior in zebrafish assessed as effect on touch response by high-throughput screening; format: functional, organism-based
# Procedure, shortened: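 Zebrafish embryos were raised in E3 medium buffered with 10 mM HEPES, in the dark at 28 °C. At 28 hpf, groups of 8–10 were placed in 96-well plates, then kept dark at 25 °C during chemical treatment. After the photomotor assay, each animal was touched with a fine plastic probe and observed under a dissecting microscope. Wells were scored normal, toxic, sedative (no touch response but healthy heartbeat and circulation) or other.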
# Danio rerio [6] = species on record: Danio rerio; experiment: Modulation of neurological behavior in zebrafish assessed as prolongation of high intensity light-induced motor response at < 10 uM by photomotor response assay; format: functional, organism-based; procedure, shortened: as §1
# Danio rerio [7] = species on record: Danio rerio; experiment: Toxicity in zebrafish assessed as mortality at 100 uM; format: organism-based; details: in vivo
# Procedure, shortened: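 Embryos were treated in 96-well plates, 8–10 per well, then scored after the photomotor assay under a dissecting microscope. Scoring covered developmental retardation, morphological defects, heart morphology, rate and circulation, response to touch with a fine plastic probe, and overall appearance. Wells were classed as normal, toxic, sedative or other.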
# Danio rerio [8] = species on record: Danio rerio; experiment: Modulation of neurological behavior in zebrafish assessed as robist increase in high intensity light-induced motor response at 10 to 100 uM by photomotor response assay; format: functional, organism-based
# Procedure, shortened: (§2)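 Embryos raised in HEPES (10 mM)-buffered E3 in the dark at 28 °C, then distributed at 28 hpf in groups of 8–10 per well of 96-well plates in E3 and held in the dark at 25 °C for chemical exposure. Light pulses were delivered while 1000 video frames were recorded at 33 fps. Motion index quartiles (Q1, Q3) in seven time periods were converted to pseudo z-scores against control wells.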
# Danio rerio [9] = species on record: Danio rerio; experiment: Modulation of neurological behavior in zebrafish assessed as robist increase in high intensity light-induced motor response at < 10 uM by photomotor response assay; format: functional, organism-based; procedure, shortened: as §2
# Acetylcholinesterase [10] = molecular target: T1, Acetylcholinesterase (Homo sapiens, UniProt P22303); experiment: Inhibition of AChE
# T1 sequence (P22303 whole entry): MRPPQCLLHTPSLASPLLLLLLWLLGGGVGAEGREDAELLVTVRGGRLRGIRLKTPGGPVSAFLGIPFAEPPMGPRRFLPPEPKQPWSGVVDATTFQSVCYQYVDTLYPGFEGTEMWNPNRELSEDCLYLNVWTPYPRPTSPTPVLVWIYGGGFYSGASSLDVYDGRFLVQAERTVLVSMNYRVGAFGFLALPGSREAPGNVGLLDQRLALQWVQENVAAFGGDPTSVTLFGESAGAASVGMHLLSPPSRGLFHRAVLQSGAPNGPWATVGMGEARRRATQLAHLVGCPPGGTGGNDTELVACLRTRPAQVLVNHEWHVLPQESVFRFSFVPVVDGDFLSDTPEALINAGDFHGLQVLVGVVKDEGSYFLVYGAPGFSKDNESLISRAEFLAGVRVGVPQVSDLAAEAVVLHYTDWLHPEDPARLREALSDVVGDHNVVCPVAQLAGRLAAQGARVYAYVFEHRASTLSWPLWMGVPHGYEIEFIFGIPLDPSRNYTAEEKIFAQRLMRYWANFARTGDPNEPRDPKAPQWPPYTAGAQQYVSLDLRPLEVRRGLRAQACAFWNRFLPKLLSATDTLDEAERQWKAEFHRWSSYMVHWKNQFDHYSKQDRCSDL
# Acetylcholinesterase [11] = molecular target: Acetylcholinesterase (Danio rerio, UniProt Q9DDE3); experiment: Inhibition of AChE in zebrafish embryo
# Sequence of Acetylcholinesterase (Danio rerio, UniProt Q9DDE3) (Q9DDE3 whole entry): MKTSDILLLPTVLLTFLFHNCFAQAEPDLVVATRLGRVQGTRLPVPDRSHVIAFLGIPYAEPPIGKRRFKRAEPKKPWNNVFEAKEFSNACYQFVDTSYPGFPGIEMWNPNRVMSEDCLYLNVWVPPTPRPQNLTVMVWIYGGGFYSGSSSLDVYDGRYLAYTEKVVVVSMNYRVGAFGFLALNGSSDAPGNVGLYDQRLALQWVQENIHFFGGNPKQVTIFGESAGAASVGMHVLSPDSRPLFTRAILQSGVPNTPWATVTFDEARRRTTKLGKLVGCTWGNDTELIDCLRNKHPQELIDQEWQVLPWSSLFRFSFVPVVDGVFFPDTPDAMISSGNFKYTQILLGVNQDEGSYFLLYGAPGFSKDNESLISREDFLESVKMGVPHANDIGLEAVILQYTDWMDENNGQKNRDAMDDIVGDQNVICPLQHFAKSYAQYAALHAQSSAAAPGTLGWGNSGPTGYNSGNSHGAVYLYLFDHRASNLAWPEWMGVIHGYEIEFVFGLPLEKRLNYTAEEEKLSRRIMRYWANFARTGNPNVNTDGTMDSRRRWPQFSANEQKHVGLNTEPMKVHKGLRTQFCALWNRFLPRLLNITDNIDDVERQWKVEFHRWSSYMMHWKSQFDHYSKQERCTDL
# Acetylcholinesterase [12] = molecular target: T1, Acetylcholinesterase; experiment: Inhibition of AChE at 10 uM
# Danio rerio [13] = species on record: Danio rerio; experiment: Anxiolytic activity in zebrafish assessed as decrease in high intensity light-induced motor behavior at 10 to 100 uM by photomotor response assay; format: functional, organism-based; procedure, shortened: as §2
# Danio rerio [14] = species on record: Danio rerio; experiment: Anxiolytic activity in zebrafish assessed as decrease in high intensity light-induced motor behavior at <10 uM by photomotor response assay; format: functional, organism-based; procedure, shortened: as §2
# Danio rerio [15] = species on record: Danio rerio; experiment: Psychostimulant activity in zebrafish assessed as increase in high intensity light-induced motor response at 10 to 100 uM by photomotor response assay; format: functional, organism-based; procedure, shortened: as §1
# Danio rerio [16] = species on record: Danio rerio; experiment: Psychostimulant activity in zebrafish assessed as increase in high intensity light-induced motor response at < 10 uM by photomotor response assay; format: functional, organism-based; procedure, shortened: as §1
compound,measurement,setting,value
CN1[C@@H]2CC[C@H]1C[C@@H](OC(=O)C(CO)c1ccccc1)C2 (some centres undefined),Activity,Danio rerio [1],Active
O=C(CNC(=O)OCc1ccccc1)Oc1cc2oc(=O)c3c(c2cc1Cl)CCC3,Ratio IC50,[2],100
same,inhibition,[3],0%
CC(C)(C)OC(=O)NCCC(=O)Oc1cc2oc(=O)c3c(c2cc1Cl)CCC3,Ratio IC50,[2],100
same,IC50,[4],1 µM
Cc1cc2c(OCC(CNC(C)(C)C)OC(=O)c3ccccc3)cccc2[nH]1 (centres undefined),Activity,Danio rerio [1],Active
CN1CCc2cccc3c2[C@H]1Cc1ccc(O)c(O)c1-3,Activity,Danio rerio [1],Active
same,Activity,Danio rerio [5],Active
same,Activity,Danio rerio [6],inactive
C[C@]12CC[C@H](O)C[C@H]1CC[C@@H]1[C@@H]2CC[C@]2(C)[C@@H](C3=CC(=O)OC3)CC[C@]12O [DIGITOXIGENIN],Activity,Danio rerio [5],Active
same,Activity,Danio rerio [7],Toxic
CNC[C@H](O)c1ccc(O)c(O)c1,Activity,Danio rerio [5],Active
CC(C)(C)NCC(O)c1cc(Cl)c(N)c(Cl)c1 (centres undefined),Activity,Danio rerio [5],Active
O=C(Oc1ccc2c3c(c(=O)oc2c1)CCCC3)c1ccccc1,Activity,Danio rerio [5],Active
O=[N+]([O-])c1ccc2nc(N3CCNCC3)ccc2c1,Activity,Danio rerio [5],Active
same,Activity,Danio rerio [8],Active
same,Activity,Danio rerio [9],inactive
CNC(=O)Oc1ccc2c(c1)[C@]1(C)CCN(C)[C@@H]1N2C,Activity,Danio rerio [5],Active
O=C(CCCN1C(=O)c2ccccc2C1=O)N1CCCCCC1,Activity,Danio rerio [5],Active
same,IC50,Acetylcholinesterase [10],0.5 µM
C#CCN(C)Cc1ccccc1,Activity,Danio rerio [5],Active
COC(=O)c1ccc(COc2cc(C)ccc2C(=O)Oc2ccc3c4c(c(=O)oc3c2)CCCC4)o1,Ratio IC50,[2],100
CC(C)(C)OC(=O)NCCC(=O)Oc1cc2oc(=O)c3c(c2cc1Cl)CCCC3,Ratio IC50,[2],100
same,IC50,[4],10 µM
CC(C)(C)OC(=O)NCC(=O)Oc1cc2oc(=O)c3c(c2cc1Cl)CCC3,Ratio IC50,[2],100
same,IC50,[4],0.5 µM
O=C1c2ccccc2-c2nc3ncnn3c(-c3ccccc3Cl)c21,IC50,Acetylcholinesterase [11],0.5 µM
same,Activity,Danio rerio [5],Active
same,inhibition,Acetylcholinesterase [12],inactive
C[n+]1ccccc1C=NO,Activity,Danio rerio [1],Active
CN1C(=O)CN=C(c2ccccc2)c2cc(Cl)ccc21,Activity,Danio rerio [5],Active
same,inhibition,Danio rerio [13],Active
same,inhibition,Danio rerio [14],inactive
CC(C)NCC(O)c1ccc(O)c(O)c1 (centres undefined),Activity,Danio rerio [5],Active
same,Activity,Danio rerio [15],Active
same,Activity,Danio rerio [16],inactive
same,Activity,Danio rerio [14],inactive
CC(=O)CC(c1ccccc1)c1c(O)c2ccccc2oc1=O (centres undefined),Activity,Danio rerio [5],Active
same,inhibition,[3],inactive
